Consider 6 molecules from publication PMC7775634 (Cell reports, 2020).

Assay [1] concerns Cdc15 phosphostate in cells. The note with it: FK506-treated cells; ref Martín-García et al., 2018; cited from earlier work.
The test system of assay [2] is Imp2 F-BAR domain. Kind of assay: In vitro binding assay. Also noted: species or system S. pombe. The note with it: biotin-labeled peptide; streptavidin pull down; SDS-PAGE, Coomassie. The procedure, abridged:
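Biotinylated test peptide (0.10 μM) and purified F-BAR domain (0.05 μM) were mixed with streptavidin resin. Incubation was 1 h at 4°C in 50 mM Tris pH 7.4, 250 mM NaCl, 0.1% NP-40. Resin was washed thoroughly. Bound protein was resolved by SDS-PAGE and stained with Coomassie blue.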

The target of assay [3] is T1, Cdc15 F-BAR domain (E30K E152K) (Schizosaccharomyces pombe, UniProt Q09822, E152K/E30K).
T1 sequence (Q09822 19-312 E30K/E152K): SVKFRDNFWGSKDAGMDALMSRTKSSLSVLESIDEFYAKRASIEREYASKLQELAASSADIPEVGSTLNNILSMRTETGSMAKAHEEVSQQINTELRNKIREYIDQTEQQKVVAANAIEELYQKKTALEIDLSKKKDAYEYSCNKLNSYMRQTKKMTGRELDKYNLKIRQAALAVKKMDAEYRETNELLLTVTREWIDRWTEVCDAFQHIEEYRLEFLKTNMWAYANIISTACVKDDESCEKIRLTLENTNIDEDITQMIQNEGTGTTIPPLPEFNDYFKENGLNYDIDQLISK
Kind of assay: Isothermal titration calorimetry. It counts as binding, S. pombe. A general note: In ITC the heat of successive injections is recorded.

The subject of assay [4] is Cdc15 F-BAR domain. The experiment in a line: Binding between purified Cdc15 F-BAR domain and recombinant CN. The arrangement: species or system S. pombe.
For assay [5] the following is noted: phosphorylated; ref Bhattacharjee et al., 2020; cited from earlier work.
In assay [6] the target is T2, GFP-Cdc15 F-BAR domain (residues 19-312) (S. pombe, UniProt Q09822 19-312).
T2 sequence (looked up): T1 sequence (Q09822 19-312 E30K/E152K) with K12E, K134E
The experiment in a line: recruitment to giant unilamellar vesicles, fluorescence microscopy.

Positions count from the first letter of the chain named. Names may count otherwise. Ends that are not written are not given here. * marks the point of attachment. Biotin = O=C1N[C@H]2[C@H](CS[C@H]2CCCCC(=O)*)N1; Rhodamine = not defined here

Turning to `C=CC[C@@H]1/C=C(\C)C[C@H](C)C[C@H](OC)[C@H]2O[C@@](O)(C(=O)C(=O)N3CCCC[C@H]3C(=O)O[C@H](/C(C)=C/[C@@H]3CC[C@@H](O)[C@H](OC)C3)[C@H](C)[C@@H](O)CC1=O)[C@H](C)C[C@@H]2OC` [FK506], the Cdc15 phosphostate result in assay [1] was “Cdc15 phosphostate changes”.
“Cdc12 peptide (residues 20–40): Cdc12 (residues 20–40) peptide synthesized with an N-terminal biotin modification, used for binding assays (Biotin-TPTPSARRTIGPRAPKSKTTY)”: the “interaction with Imp2 F-BAR domain” value in assay [2] is on record as “did not interact”.
What is called Kd is the constant that tells how readily two partners part at equilibrium. Low values mean tighter binding, high ones weaker binding. In assay [3], TPTPSARRTIGPRAPKSKTTY [Cdc12 peptide] gave a Kd of 5 µM.
For “recombinant CN: Calcineurin produced by co-expressing Ppb1 as a 6xHis fusion (catalytic subunit), Cnb1 (regulatory subunit), and Cam1 (calmodulin)”, in assay [4], the “binding to purified Cdc15 F-BAR domain” value is on record as “did not detect binding”.

B1: Cdc15 (E30K E152K): Full-length FLAG-Cdc15 (E30K E152K) co-expressed with kinase Pom1 (protein, UniProt Q09822 1-927, looked up, variant E30K E152K)
chain: MEVNGVSQSEAAPYVTKSSVKFRDNFWGSKDAGMDALMSRTKSSLSVLESIDEFYAKRASIEREYASKLQELAASSADIPEVGSTLNNILSMRTETGSMAKAHEEVSQQINTELRNKIREYIDQTEQQKVVAANAIEELYQKKTALEIDLSKKKDAYEYSCNKLNSYMRQTKKMTGRELDKYNLKIRQAALAVKKMDAEYRETNELLLTVTREWIDRWTEVCDAFQHIEEYRLEFLKTNMWAYANIISTACVKDDESCEKIRLTLENTNIDEDITQMIQNEGTGTTIPPLPEFNDYFKENGLNYDIDQLISKAPSYPYSSSRPSASASLASSPTRSAFRPKTSETVSSEVVSSPPTSPLHSPVKPVSNEQVEQVTEVELSIPVPSIQEAESQKPVLTGSSMRRPSVTSPTFEVAARPLTSMDVRSSHNAETEVQAIPAATDISPEVKEGKNSENAITKDNDDIILSSQLQPTATGSRSSRLSFSRHGHGSQTSLGSIKRKSIMERMGRPTSPFMGSSFSNMGSRSTSPTKEGFASNQHATGASVQSDELEDIDPRANVVLNVGPNMLSVGEAPVESTSKEEDKDVPDPIANAMAELSSSMRRRQSTSVDDEAPVSLSKTSSSTRLNGLGYHSRNTSIASDIDGVPKKSTLGAPPAAHTSAQMQRMSNSFASQTKQVFGEQRTENSARESLRHSRSNMSRSPSPMLSRRSSTLRPSFERSASSLSVRQSDVVSPAPSTRARGQSVSGQQRPSSSMSLYGEYNKSQPQLSMQRSVSPNPLGPNRRSSSVLQSQKSTSSNTSNRNNGGYSGSRPSSEMGHRYGSMSGRSMRQVSQRSTSRARSPEPTNRNSVQSKNVDPRATFTAEGEPILGYVIALYDYQAQIPEEISFQKGDTLMVLRTQEDGWWDGEIINVPNSKRGLFPSNFVQTV
modifications: full-length FLAG tag
As to B1, the membrane binding entry in assay [5] is given as “did not bind membrane”.
In the case of Rhodamine-TPTPSARRTIGPRAPKSKTTY (reading uncertain) [Rhodamine-Cdc12(aa20-40) peptide], the binding result in assay [6] was “binds”.
